System: MS2 coat protein
Test: apparent Kd, MS2 coat protein; higher = weaker binding; RNA-MaP array; FMN 200 µM where present
Summary of the method: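 Designs on Illumina sequencing-chip clusters, transcribed by stalled E. coli RNA polymerase, were exposed to SNAP-549-labelled MS2 coat protein in doubling steps from 0.7 or 1.5 nM up to 3 µM, without and then with constant ligand. The buffer held 100 mM Tris-HCl pH 7.5, 80 mM KCl, 4 mM MgCl2, BSA, DTT, yeast tRNA and Tween-20. Apparent Kd values are medians of filtered per-cluster binding-curve fits to green signal normalised to red-channel RNA signal and control-cluster median Fmax.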

[1] = designed as: OFF switch for flavin mononucleotide, no ligand
[2] = ligand present: flavin mononucleotide, designed as: OFF switch for flavin mononucleotide
[3] = designed as: ON switch for flavin mononucleotide, no ligand
[4] = ligand present: flavin mononucleotide, designed as: ON switch for flavin mononucleotide

| Sequence | apparent Kd [1] | apparent Kd [2] | apparent Kd [3] | apparent Kd [4] |
| --- | --- | --- | --- | --- |
| UCGGCGCGAGGAUAUACGUUUGCUUUUUAGGAUCGUUGCGUACAUGAGGAUCACCCAUGUAGAAGGCGCGCCGC | 0.0146 µM | 0.0195 µM |  |  |
| UCGUGAAGGACAGGAUAUGGACAUGAGGAUCACCCAUGUACAUGGGAAUAUAUACUGCAUUUAUACUAGAAGGGUUACAUAAAU | 0.0129 µM | 0.0112 µM |  |  |
| UCGUGCCGGGUCACGAUUGACCCACAUGAGGAUCACCCAUGUAGAAGGACCAGCGUCGGCCCUUGGUAGGAUAUACAUGAGCUC | 0.0948 µM | 0.114 µM |  |  |
| UCUACAUAAAUUCAUCAAUACAGAAAGGAUAUGAGAUACAUGAGGAUCACCCAUGUGCAUGGGAAUUAGAAGGUUCAAUUAGCU | 0.0942 µM | 0.0587 µM |  |  |
| UCUAUGUAGAUUCGUCAAUACAGUUAGGAUAUGAGAUACAUGAGGAUCACCCAUGUGCAUGUGGAUUAGAAGGAACAAUUAACU | 0.0934 µM | 0.0698 µM |  |  |
| UCUCGACAUGAGGAUCACCCAUGUCAGGAUAUUGUGUUUGAGGUUUUUUACCUUUUGACAAGAAGGGAUGUGUG |  | 0.0305 µM |  |  |
| UCUCGUUUCGCAGGAUAUGCUGGUCGGUAAUAUACCGGCCACAUGAGGAUCACCCAUGUGCCACAGCAGAAGGGUGACACUAGA |  |  | 0.634 µM | 0.0657 µM |
| UCUGCUCGAGGAUAUACAUGAGGAUCACCCAUGUAUCCCUGUAGCAUGGCCUCAGGAUGUAGAAGGCGACGCUA | 0.0149 µM | 0.0168 µM |  |  |
| UGAAAUCAUGUAGGAUAUGCAUGGCGAAGCUACGCAGAAGGACAUGAGGAUCACCCAUGUUAUAGCGUCCGAUAAAGGAUGCAA | 0.135 µM | 0.139 µM |  |  |
| UGAAAUCAUGUAGGAUAUGCAUGGCGAAGCUACGCAGAAGGACAUGAGGAUCACCCAUGUUAUAGCUACCAAGUUAGGUGGCAA | 0.155 µM | 0.138 µM |  |  |
| UGAACCCAUGUUAGGAUAUCAGGCCGAGGAAGUUCUGAGAAGGGACAUGAGGAUCACCCAUGUAUAAAAGAAAC | 0.0706 µM | 0.0418 µM |  |  |
| UGAACUUCAGAGAAGGUCGAACGGCAACGAUUCGAAGGAUAUCUGGAAACAUGAGGAUCACCCAUGUAACCGGGUGGAUGUCCU | 0.0433 µM | 0.182 µM |  |  |
| UGAAUGUGAGGAUAUGGUGAGUAGUGCCUAAGCGCUGCUCACCAGAAGGCACAUGAGGAUCACCCAUGUACUUG | 0.0617 µM | 0.192 µM |  |  |
| UGACACAUGAGGGUCUCCCUUGACAUGAGGAUCACCCAUGUGCAGGAUAUACGUGUGAUGGUAUAGUAGAAGGGCACUCUAUGU | 0.0306 µM | 0.0405 µM |  |  |
| UGACAUAUAUAGAAGGGUAGUAGGGUUUUACAUGAGGAUCACCCAUGUAUUAUAGGAUAUGUGUAAAGUUAUUAUUAAAGUAAA | 0.0225 µM | 0.0172 µM |  |  |
| UGACGGAGCAGAGGAUAUUACAUGAGGAUCACCCAUGUAUGAACCAAUAGCUGGAAACAGCAAUGUAAGAAGGCUGCUCCGACA | 0.0116 µM | 0.147 µM |  |  |
| UGAGAUCGGGCAGGAUAUCGACAUGAGGAUCACCCAUGUGGGUUAUACUUCCCGCAUGGCUGUGGCGAGAAGGGCCCGGACCAU | 0.395 µM | 0.0831 µM |  |  |
| UGAGCAUCAGGAUAUAUGUGGCGACCGUGAGGUCGAAGGUUACAUGAGGAUCACCCAUGUAGAAGGGAUGUUCU | 0.0626 µM | 0.203 µM |  |  |
| UGAGCAUGAGGAUAUACAAGGCGUGCGUGAGCACGAGGUUUACAUGAGGAUCACCCAUGUAGAAGGCAUGUUCU | 0.0191 µM | 0.0398 µM |  |  |
| UGAGCAUGAGGAUAUACUUGGCGACCGUGAGGUCGAGGUUUACAUGAGGAUCACCCAUGUAGAAGGCAUGUUCU | 0.0187 µM | 0.0527 µM |  |  |
| UGAGCCUCGUGAGGAUAUACAUGAGGAUCACCCAUGUAAAUGAAAGAUACGUCGAAACGACGAAUGUAGAAGGCACGAGGCUCA | 0.0184 µM | 0.0613 µM |  |  |
| UGAGGACAUGAGGAUCACCCAUGUAAGGAUAUGCGGAGAGUUUGGAGAGGUUGAGGAGGCAGAAGGUACGGGAU | 0.155 µM | 0.0791 µM |  |  |
| UGAUAGGACACAGGAUAUACGUCCUAGAGAUACUAGGAAAGUUUCCUCACAUGAGGAUCACCCAUGUAGAAGGGUGUCCUAUCU | 0.00993 µM | 0.222 µM |  |  |
| UGAUAGGACAGAGGAUAUACGUGCUAGAGAUACUAGCAAAGUAUCUUGACAUGAGGAUCACCCAUGUAGAAGGCUGUCCUAUCU | 0.00599 µM | 0.0143 µM |  |  |
| UGAUCGAGAGAUCUUAGAUUCUGCAAGGAUAUGCAGGAGUUGCGCUUUACAUGAGGAUCACCCAUGUAGAAGGUGUAGAGUCUA | 0.00662 µM | 0.00808 µM |  |  |
| UGAUCGAGAGAUCUUAGAUUCUGGUAGGAUAUACAACAGUUGCGCUUUACAUGAGGAUCACCCAUGUAGAAGGACUAGAGUCUA | 0.00755 µM | 0.00878 µM |  |  |
| UGAUCGAGAGAUCUUAGAUUCUGGUAGGAUAUACAUUAUAGAAGAUAUACAUGAGGAUCACCCAUGUAGAAGGACUAGAGUCUA | 0.00673 µM | 0.00972 µM |  |  |
| UGAUUUCAUGUAGGAUAUGCUUGGCGAAGCUACGCAGAAGGACAUGAGGAUCACCCAUGUUUUAGCGUCUGAGUAUAGAUUCUA | 0.0306 µM | 0.187 µM |  |  |

| Sequence | apparent Kd [1] | apparent Kd [2] | apparent Kd [3] | apparent Kd [4] |
| --- | --- | --- | --- | --- |
| UGAUUUUCUUCUAACUAUCACCACAUGAGGAUCACCCAUGUCAAGGAUAUAGAGCGCGCUGGGUUCUAGAAGGUGGCGUGCCAA | 0.00752 µM | 0.00647 µM |  |  |
| UGCAGCGUGCACAUGAGGAUCACCCAUGUGCCAGUGGACGCACAGGAUAUGCAAUCGUACGGCUAGCAGAAGGGUGGGUCUCAC |  |  | 0.00737 µM | 0.007 µM |
| UGCAUGGUAGGAUAUACGGAACAUUAGGGUUUGUUAUGUAGACAUGAGGAUCACCCAUGUAGAAGGGCCGUGCU | 0.0379 µM | 0.0608 µM |  |  |
| UGCCAUUACAUGAGGAUCACCCAUGUUCGCUAUGCGGGCUCGCAGGAUAUCCUCGCAGAUAAAGAGGAGAAGGGUGAUCCCGAC |  |  | 0.048 µM | 0.0289 µM |
| UGCGGUUGAGGAUAUACGUAGAAAUAGAUUCAUGUAAAACUACAUGAGGAUCACCCAUGUAGAAGGCAAUCGCU | 0.0257 µM | 0.217 µM |  |  |
| UGCGUACAAGCAGACAUGAGGAUCACCCAUGUGGUCUCAUGCGAGGAUAUCGGGAAGGAGGAUUCCGAGAAGGUGCGGUGAGCC |  |  | 0.157 µM | 0.0396 µM |
| UGCUACUAGGGAGGAUAUGGGAAGAUACAUGAGGAUCACCCAUGUUUAAGAAUGCCGAGAGGCAACUAGAAGGCCCUAGUACCU |  |  | 0.401 µM | 0.0221 µM |
| UGCUGACGAGGAUAUACAUGAGGAUCACCCAUGUUGGUCAAGCGACGAUAGUCGCAAUGUAGAAGGCGUCAGCU | 0.483 µM | 0.208 µM |  |  |
| UGCUGGCGAGGAUAUGCUCGGGUUGCUUGUCGCGCGGUUGCACAUGAGGAUCACCCAUGUAGAAGGUGUCUGUG | 0.311 µM | 0.438 µM |  |  |
| UGGACCGAGCUGUCGGUUGGCUCUUAGGAUAUGACAUGAGGAUCACCCAUGUGGGAUCUAAAUUGUCAGAAGGAGGGUUCUGGG | 0.0483 µM | 0.0403 µM |  |  |
| UGGAGAAAUCAAGGAUAUGCUACCGUUUCGGUAGCAGAAGGUGAUCACAUGAGGAUCACCCAUGUAUGCAUGCGUGAGCGUGCU |  |  | 0.0464 µM | 0.289 µM |
| UGGAUCAAUACAGGAUAUGGUGACGCACAUGAGGAUCACCCAUGUCCGCAGCGUGCUAAGCACGCCCAGAAGGGUAUUAAUUCG |  |  | 0.885 µM | 0.09 µM |
| UGGAUGGUAUGAGGAUAUGCGCGCGAAACGUGCGCAGAAGGCAUGUCAAUAGACAUGAGGAUCACCCAUGUAUUAUCCAUCCAA |  |  | 0.14 µM | 0.0125 µM |
| UGGAUGUAGGAGAAGGAGGACUUCAUGAGGAUCACCCAUGUGUUAGGACUUAGGAUAUUUGACGACAUGAGGAUCACCCAUGUG |  |  | 0.0636 µM | 0.0584 µM |
| UGGGCUUUAGGAUAUGCGUGUUGUAGUCGGCGAUGUGGUUCACAUGAGGAUCACCCAUGUAGAAGGAGGGUUUA | 0.139 µM | 0.12 µM |  |  |
| UGGUACAUCAUAGGAUAUCGUGUGUAAACAUGAGGAUCACCCAUGUCAUCCGAGAGUAUGUCGACCGAGAAGGGUGAUGUACCU |  |  | 0.0454 µM | 0.0727 µM |
| UGGUACAUCGGAGGAUAUCAUGUGAAAACAUGAGGAUCACCCAUGUCGAUGGAGACAUCGGAGAUUGAGAAGGCCGAUGUACCU |  |  | 1.47 µM | 0.0499 µM |
| UGGUACAUGGGAGGAUAUCAUGUACUUACAUGAGGAUCACCCAUGUCGAUGGAGACAUCGGAGAUUGAGAAGGCCCAUGUACCU |  |  | 1.22 µM | 0.0422 µM |
| UGGUACAUGGGAGGAUAUCAUGUUCUUACAUGAGGAUCACCCAUGUCGAUGGAGACAUCGGAGAUUGAGAAGGCCCAUGUACCU |  |  | 1.07 µM | 0.0542 µM |
| UGGUACAUGGGAGGAUAUCCUCAACAUGAGGAUCACCCAUGUAAGAAUUAUAAGCCGAAAGGCAUGGAGAAGGCCCAUGUACCU |  |  | 0.0716 µM | 0.0153 µM |
| UGGUACAUGGGAGGAUAUGGGUUGAUAACAUGAGGAUCACCCAUGUUAAAUAUCCCGAGAGGGAACUAGAAGGCCCAUGUACCU |  |  | 0.643 µM | 0.046 µM |
| UGGUACUAGGGAGGAUAUGGGAAGAUACAUGAGGAUCACCCAUGUUUAAGAAAGCCGAGAGGCAACUAGAAGGCCCUAGUACCU |  |  | 0.278 µM | 0.0138 µM |
| UGGUACUAGGGAGGAUAUGGGAAGAUACAUGAGGAUCACCCAUGUUUAAGAAUGCCCAGAGGCAACUAGAAGGCCCUAGUACCU |  |  | 0.0662 µM | 0.0169 µM |
| UGGUACUAGGGAGGAUAUGGGAAGAUACAUGAGGAUCACCCAUGUUUAAGAAUGCCGAGAAGCAACUAGAAGGCCCUAGUACCU |  |  | 0.332 µM | 0.0195 µM |
| UGGUACUAGGGAGGAUAUGGGAAGAUACAUGAGGAUCACCCAUGUUUAAGAAUGCCGAGAGGCAACAAGAAGGCCCUAGUACCU |  |  | 0.532 µM | 0.0989 µM |
| UGGUACUAGGGAGGAUAUGGGAAGAUACAUGAGGAUCACCCAUGUUUAAGAAUGCCGAGAGGCCACUAGAAGGCCCUAGUACCU |  |  | 0.244 µM | 0.0124 µM |
| UGGUACUAGGGAGGAUAUGGGAAGAUACAUGAGGAUCACCCAUGUUUAAGAAUGCCGAGAGGCGACUAGAAGGCCCUAGUACCU |  |  | 0.311 µM | 0.0153 µM |

Reference: the EternaBench riboswitch data
